We go through ten compounds from publication PMC2964879 (Biochemistry, 2010).

Converted amounts (≈) assume the structure as drawn.

Assay [1] has as its system MbtA. As to conditions: cited from earlier work.
For assay [2], the target named is T1, BasE (Acinetobacter baumannii, UniProt A0A0D5YGP3). Conditions: for kcat, fold decrease relative to DHB / specificity constant, fold lower than DHB: relative to DHB; for KM, fold change relative to DHB: relative to DHB (increase in KM).
Assay [3] concerns holo-BasF. As to the kind of experiment: ESI-TOF mass spectrometry of aryl acid loading onto holo-BasF by BasE. It counts as biochemical, A. baumannii AB900. As to conditions: 50 μM holo-BasF, 200 nM BasE, 250 μM aryl acid, 16 hours. The procedure, abridged:
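His-tagged BasF from A. baumannii AB900, expressed in E. coli, made holo in vitro with Sfp and CoA, then anion-exchange purified. Apo- and holo-BasF in the same buffer were reference samples. Samples were diluted in 50:50 water:acetonitrile with 0.1% formic acid and injected directly for ESI-TOF MS.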

Assay [4] concerns EntE. Conditions: cited from earlier work.
In assay [5] the test system is A. baumannii. As to the kind of experiment: Antibacterial activity. The class given is cell-based.
Assay [6] has as its target T1, BasE. Briefly: Kinetic inhibition experiments with the continuous coupled assay. It counts as biochemical, A. baumannii ATCC17978.
Assay [7] concerns coupling enzymes inorganic pyrophosphatase and purine nucleoside phosphorylase. As to the kind of experiment: Counter-test on the coupling enzymes of the continuous assay. As to conditions: 200 μM; data not shown. It counts as biochemical.
Assay [8] addresses T1, BasE. As to the kind of experiment: Fluorescence polarization displacement assay, BasE-AB900. The class given is binding, A. baumannii AB900. As to conditions: read-out: KD (FP) of the fluorescent probe. In general terms: Fluorescence polarisation rises when a labelled molecule tumbles more slowly, as on binding a larger partner.
For assay [9], the target named is T1, BasE. Briefly: Fluorescence polarization displacement assay, BasE-ATCC. The class given is binding, A. baumannii ATCC17978. As to conditions: read-out: KD (FP) of the fluorescent probe.
The target of assay [10] is BasE. Conditions: read-out: dissociation constant Kia; nonvaried substrate in eq 2; cited from earlier work.
The subject of assay [11] is BasE. Conditions: ATP-PPi exchange, saturating ATP; cited from earlier work.

`Nc1nc(-c2ccccc2)nc2c1ncn2[C@@H]1O[C@H](COS(=O)(=O)NC(=O)c2ccccc2O)[C@@H](O)[C@H]1O` [5′-O-[N-(2-hydroxybenzoyl)sulfamoyl]-2-phenyladenosine]: in [1], the binding constant result is recorded as “subnanomolar”.

With `Nc1ncnc2c1ncn2[C@@H]1O[C@H](COP(=O)(O)OP(=O)(O)OP(=O)(O)O)[C@@H](O)[C@H]1O` [ATP], in assay [2] (substrate of BasE, coupled assay, 25 °C, pH 8.0), the kcat (in general, the maximal rate divided by the concentration of active sites) was 2.8 ± 0.2 s⁻¹. The Michaelis-Menten constant (Km) (in general, the substrate concentration at which the rate is half of its maximum) in assay [2] (substrate of BasE, coupled assay, 25 °C, pH 8.0, nonvaried substrates saturating) came out at 300 ± 71 µM.

In the case of `O=C(O)c1ccccc1` [BA, benzoic acid], in [2], the “kcat, fold decrease relative to DHB” value is given as around 10 fold; the “specificity constant, fold lower than DHB” value is “three orders of magnitude”; the “KM, fold change relative to DHB” value is reported as around 100 fold. Further, the loading result in assay [3] was “partial”.

Take `O=C(O)c1cccc(O)c1` [Compound 3-HBA, 3-hydroxy benzoic acid]: in assay [2], the “specificity constant, fold lower than DHB” value is reported as 60 fold. The loading entry in [3] is listed as “partial”.

On to `Nc1ncnc2c1ncn2[C@@H]1O[C@H](COS(=O)(=O)NC(=O)c2cccc(O)c2O)[C@@H](O)[C@H]1O` [Compound 5, 5′-O-[N-(2,3-dihydroxybenzoyl)sulfamoyl]adenosine], for which the “inhibition of EntE (inhibition and dissociation constants, in words)” value in [4] is on record as “slow tight-binding picomolar inhibitors”. The “antibacterial activity against A. baumannii” value in assay [5] (unpublished results, D. Wilson and C. Aldrich) is “do not possess any antibacterial activity”.

With `CCCCCCCCCCCCc1cn(-c2nc(N)c3ncn([C@@H]4O[C@H](COS(=O)(=O)NC(=O)c5ccccc5O)[C@@H](O)[C@H]4O)c3n2)nn1` [Compound 7, 2-(4-n-dodecyl-1,2,3-triazol-1-yl)-5′-O-[N-(2-hydroxybenzoyl)sulfamoyl]adenosine], the MIC (usually the lowest concentration that inhibits growth of the organism) in assay [5] (Acinetobacter baumannii) is around 15 µM (≈ 10.5 µg/mL). Further, in assay [5] (iron replete conditions), the antibacterial activity result is “inactive”.

On to `O=C(O)c1cc(-c2ccccc2)nc2c1cnn2Cc1ccncc1` [Compound 8, 6-phenyl-1-(pyridin-4-ylmethyl)-1H-pyrazolo[3,4-b]pyridine-4-carboxylic acid], for which the “modality of inhibition with respect to DHB and ATP” value in assay [6] is reported as “competitive inhibition with respect to both substrates”. In addition, in [6] (10 min pre-incubation at 25 °C, data not shown), the slow binding inhibition entry was “did not exhibit slow binding inhibition”. Further, the “inhibition of the coupling enzymes” value in assay [7] is given as “did not inhibit”.

With `Nc1ncnc2c1ncn2[C@@H]1O[C@H](COS(=O)(=O)NC(=O)c2ccccc2O)[C@@H](O)[C@H]1OCCOCCOCCNC(=O)c1ccc2c(c1)C(=O)OC21c2ccc(O)cc2Oc2cc(O)ccc21` [Compound 9, 2′-O-{2-[2-(2-{[(fluorescein-5-yl)carbonyl]amino}ethoxy)ethoxy]ethoxy}-5′-O-[N-(2-hydroxybenzoyl)sulfamoyl]adenosine], the Kd is 144 ± 9 nM in assay [8] and 84 ± 6 nM in [9].

On to `O=C(O)c1cccc(O)c1O` [DHB, 2,3-dihydroxybenzoic acid], for which the loading entry in assay [3] was “full”. Further, the Kd in assay [10] is 2630 nM. In assay [11], the Michaelis constant (Km) is 1.5 µM and the kcat was 3.5 s⁻¹.

`O=C(O)c1ccccc1O` [SAL, 2-hydroxybenzoic acid]: in [2], the “kcat, fold decrease relative to DHB” value is recorded as around 3 fold; the “specificity constant, fold lower than DHB” value is “approximately 6 fold”; the “KM, fold change relative to DHB” value is “approximately 2 fold”. In addition, the loading result in [3] is “partial”.
